This is a sample that favours compounds with a hit; in the whole collection about 11% have one here.
WT yeast gro inh: growth inhibition of WT strain, primary screen, mitochondrial fusion inhibitor project, WT and mutant strains, chemical genetic; actives 2.1% (n = 190,000); inhibition, % at 10 µM; AID 1362, 2008; mitochondrial fusion phenotypic screen; in the data active = inhibition above about 58%; tested in S. cerevisiae
Diaph inh CS: diaphorase inhibitors and chemical oxidizers, primary screen, counter-screen for diaphorase-coupled primary assays, biochemical, uHTS, resorufin fluorescence; actives 0.69% (n = 190,000); inhibition, % at 20 µM; diaphorase resazurin-to-resorufin fluorescence, NADH, 16 min; bacterial (C. kluyveri) enzyme, not human;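 active = primary screen inhibition at 20 µM above a set limit, cut at about 50% in these data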;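 also: plate controls were DMSO with full reaction for no effect and wells lacking NADH for full effect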
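controls = No-NADH positive control and DMSO neutral control | system = Clostridium kluyveri diaphorase enzyme | timing = reaction incubation of 16 min at room temperature | signal = resorufin fluorescence 544/590 nm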
G6PDH CS: L. mesenteroides G6PDH inhibitors, counter-screen for G6PDH-coupled screening assays, biochemical, Leuconostoc mesenteroides enzyme. inhibition, % at 5 µM. actives 0.12% (n = 200,000). glucose-6-phosphate dehydrogenase [Leuconostoc mesenteroides]. Purified L. mesenteroides G6PDH, diaphorase/resazurin coupled fluorescence, 45 min. AID 1020, 2008
Lmaj promast: Leishmania major promastigote growth inhibition, primary screen; AID 1063, 2008; Leishmania major promastigotes, resazurin fluorescence viability; inhibition, % at 10 µM; actives 9% (n = 200,000);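 also: promastigotes grown with compound for 44 hours at 28 °C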
Diaph act CS: compounds boosting diaphorase resazurin reduction – biochemical, uHTS, resorufin fluorescence, counter-screen for diaphorase-coupled primary assays, primary screen; Diaphorase/resazurin coupled assay, 16 min; stronger effect = higher value; 1 = vehicle wells, 0 = NADH-free wells; activation factor at 20 µM; actives 0.005% (n = 190,000); AID 1229, 2008;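 active = diaphorase activity raised at least twofold by the compound at 20 µM; inactive = activation factor below 2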
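System – purified diaphorase enzyme from Clostridium kluyveri · Input – enzyme 0.07 U/mL final · Also added – final NADH 0.114 mM, resazurin 0.1 mM · Measured by – fluorescence of resorufin, 544 nm excitation, 590 nm emission · Timing – 16 min enzyme reaction, ambient temperature · Measure – resorufin increase flagging diaphorase activators or reducers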
* hit, by the source's call; . = not tested or not shown. Rule as the data show it, unless noted: active = inhibition above about 50%; inactive = the rest.

SMILES	WT yeast gro inh	Diaph inh CS	G6PDH CS	Lmaj promast	Diaph act CS
O=C(NC1CCCCC1)C(c1ccc2ncccc2c1)N(Cc1ccc2c(c1)OCO2)C(=O)c1cccs1 (stereo not drawn)	20.7	15.4	7.1	87.8*	0.8
Cc1ccc(C23CC4CC(CC(NC(=O)NCCN(C)C)(C4)C2)C3)cc1	-2.8	-3.6	4.5	99.0*	1
Cc1cc(Oc2nc3c(C)cccn3c(=O)c2/C=C(\C#N)S(=O)(=O)c2ccccc2)ccc1Cl	24.1	-3.9	-10.3	54.4*	1
S=c1[nH]nc(-c2ccncc2)n1/N=C/C=C/c1ccco1	7.6	71.0*	8.3	-4.7	0.3
Cc1cccc(N(CC(=O)NCCSc2ccccn2)S(=O)(=O)c2ccccc2)c1	9.5	19.8	2.1	57.1*	0.8
Cc1nc(S/C(=C/c2ccc(-c3cccc(Cl)c3)o2)C(=O)O)n[nH]1	70.6*	-0.6	7.9	-1.3	1
O=C(NCCCn1ccnc1)C(=O)NCC(c1cccnc1)N1CCN(c2ccccc2)CC1 (stereo not drawn)	0.3	4.7	20.6	32.8	1
COc1ccccc1CNC(=O)c1ccc(OC(C)C)cc1	8.7	-3.3	6.3	-2.6	1
Cn1nc([N+](=O)[O-])nc1N1CCOCC1	-1.2	26.3	-0.5	-0.1	0.7
CCOc1ncccc1C(=O)NCc1ccc(OC)c(OC)c1	-1.4	5.0	-6.8	-3.6	0.9
C=CCSc1nnc2n(-c3ccccc3OC)c(=O)c3c4c(sc3n12)CCC4	3.7	20.9	7.9	-0.7	0.8
CC1CCCN(CCCCOc2cccc(Br)c2)C1 (stereo not drawn)	41.5	-3.7	0.7	99.1*	1
Cc1ccc(C2CC2c2n[nH]c(=S)n2-c2cccc(Cl)c2)cc1 (stereo not drawn)	33.8	30.4	6.8	-4.2	0.7
O=C1CC(NCCC2=CCCCC2)C(=O)N1c1cccc(Cl)c1Cl (stereo not drawn)	-5.0	20.9	0.2	-2.6	0.8
COc1ccc(CNC(=O)C2CCCN2)cc1OC (stereo not drawn)	3.9	10.7	8.0	-5.8	0.9
O=C(Nc1ccccc1F)c1ccc([N+](=O)[O-])s1	15.7	0.0	2.0	100.3*	1
Cc1cc2nc(C3CCN(CC4COc5ccccc5O4)CC3)[nH]c2cc1C (stereo not drawn)	39.9	7.3	-21.6	90.7*	0.9
O=S(=O)(c1ccc(Br)cc1)N1CCn2c(nc3ccccc32)C1	-10.2	4.7	1.3	-5.2	1
CCN(CC)CCCOC(=O)c1ccc(OC)cc1O	-2.9	10.1	17.6	74.3*	0.9
Cc1c(Br)c([N+](=O)[O-])nn1CC(=O)Nc1ccc(C(C)C)cc1	-6.9	20.4	6.2	19.9	0.8
O=C(O)c1cccc(-n2cccc2/C=C2/NC(=O)N(c3ccc(Cl)cc3)C2=O)c1	-3.1	62.4*	5.9	-8.5	0.4
CC(CCc1ccc(O)cc1)NC1C2CC3CC(C2)CC1C3 (stereo not drawn)	6.9	14.0	-16.0	70.8*	0.9
COc1cc(/C=C(\C#N)C(=O)NCC2CCCO2)ccc1OC(C)C (stereo not drawn)	-36.4	3.3	7.8	78.5*	1
Cc1cccc2sc(N(CCCN(C)C)C(=O)c3nc4ccccc4s3)nc12	19.7	6.8	-7.0	77.7*	0.9
COc1cccc(/C=N/NC(=O)CN2CC(c3ccccc3)CC2=O)c1OC (stereo not drawn)	-4.4	-0.3	-8.9	-1.7	1
SMILES	WT yeast gro inh	Diaph inh CS	G6PDH CS	Lmaj promast	Diaph act CS
COc1ccc(Cc2nnc(N/N=C/c3ccc(C)o3)[nH]c2=O)cc1	-4.3	-1.5	-1.6	-3.0	1
O=C(COC(=O)c1ccc(Cl)nc1)c1ccc2c(c1)OCCO2	-16.2	0.0	1.7	-3.7	1
CCOC(=O)CNC(=O)C(CC(C)C)NC(=O)C1CCCCC1 (stereo not drawn)	-8.5	1.5	6.6	0.3	1
Cc1ccc(C2CN(C)C3(C(=O)Nc4ccccc43)C23COc2ccccc2C3=O)cc1 (stereo not drawn)	72.9*	22.6	0.1	29.4	0.8
CC1CN(c2ccc(C(F)(F)F)cc2[N+](=O)[O-])CCN1S(C)(=O)=O (stereo not drawn)	7.0	7.0	4.0	76.5*	0.9
COC(=O)c1ccc(OCCN2CCCCCC2)cc1	-10.8	-8.0	4.1	87.7*	1.1
COc1ccc(-c2nnc(SC(C(=O)c3c[nH]c4ccccc34)c3ccccc3)n2N)cc1OC (stereo not drawn)	-7.5	7.7	10.3	56.9*	0.9
CCOC(=O)c1c(C)[nH]c(C(=O)CSc2ccccc2)c1C	-5.4	-3.4	-3.2	-6.2	1
Cc1ccccc1NC(=S)N(CCCN1CCOCC1)Cc1ccccn1	13.8	0.0	-4.1	65.2*	1
O=C(N/N=C/c1ccccc1)c1n[nH]c2c1CCCC2	-19.9	10.9	8.6	15.7	0.9
O=C(CN1CCCc2ccccc21)N/N=C/c1ccc(O)cc1O	-14.5	19.0	-26.1	98.3*	0.8
Cn1c(NCCCO)nc2c(c1=O)C1(CCCCC1)Cc1ccccc1-2	60.4*	25.5	14.4	0.1	0.7
Cc1nc(-c2cccc(NS(=O)(=O)c3ccc4ccccc4c3)c2)cs1	60.1*	14.5	2.5	-4.6	0.9
CCN(CC)C(=O)c1sc(NC(=O)c2ccc(OC)c([N+](=O)[O-])c2)c(C#N)c1C	2.3	11.8	0.8	-5.3	0.9
COc1ccc(NC(=S)N2CCN(C(c3ccccc3)c3ccccc3)CC2)c(OC)c1	69.4*	2.1	4.3	8.9	1
CC1(C)SCC2C(=O)N3C(CSC3(C)C)C(=O)N21 (stereo not drawn)	-0.3	17.3	-4.0	0.6	0.8
O=C(N/N=C/c1cc([N+](=O)[O-])ccc1N1CCNCC1)c1ccc([N+](=O)[O-])cc1	14.5	-0.7	8.1	86.2*	1
O=C(Nc1cccc(C(=O)O)c1)/C(=C\c1ccc2c(c1)OCO2)NC(=O)c1ccc(Br)cc1	14.8	-14.3	0.7	-3.6	1.1
Cc1cc(Oc2cc(N)cc([N+](=O)[O-])c2)ccc1Cl	-0.6	16.7	3.2	-8.0	0.8
CC(C)NC(=O)c1nn(C)c2ccccc12	-6.0	-0.4	-4.0	44.2	1
O=C(CNC(=O)c1ccccn1)N/N=C/c1ccc2c(c1)OCO2	-7.0	16.7	2.0	63.0*	0.8
CN1CCN(CCCNC(=O)c2ccc(/C=C3\Sc4ccccc4N(Cc4ccccc4F)C3=O)cc2)CC1	49.0	-32.6	4.3	99.8*	1.3
CC(C)Oc1cccc(-c2nnc(SCC(=O)Nc3ccc4c(c3)OCCO4)n2N)c1	9.4	6.8	7.4	-0.5	0.9
